Source: PubChem
Lipid droplet – hepatic lipid droplet formation modulation; AML12 mouse hepatocytes, oleate lipid droplets, BODIPY imaging; inhibition, % at 6.5 µM; 240,000 compounds, 0.4% hits; AID 1656;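 active = lipid droplet intensity inhibited by at least 50%, with more than 500 cells counted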
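Technique: fluorescence imaging, 20x objective, two fields per well / Assay system: AML12 hepatocytes (mouse) / Measure: % inhibition of lipid droplet signal / Doses: 6.5 µM single-point dosing / Incubation: overnight exposure / Reagent: 100 µM oleic acid challenge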
HSF1 inh – HSF1 inhibition. activity change, negative = inhibition, % at 7.5 µM (by protocol). 300,000 compounds, 0.77% hits. NIH3T3-HGL HSE-luciferase, MG132-induced, luminescence 8 h; hits give low values;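 active = more than half of replicate wells show activity change below -50%, luminescence cut by over half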;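 note: luciferase reports HSF-1 transcriptional activity via heat shock element; 0% = median of DMSO wells and -100% = zero luminescence signal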
HSP90 inh – inhibitors of HSP90 luciferase refolding in rabbit reticulocyte lysate | luciferase refolding luminescence, 3 h | inhibition, % at 5.6 µM | 290,000 compounds, 0.91% hits | AID 1789;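 active = inhibition above the screen-wide mean plus 3 SD, computed separately per campaign, cut at about 16% in these data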;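 note: 0% = DMSO wells and 100% = 60 µM geldanamycin wells; inhibitors lower the luminescence because luciferase stays unfolded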
HSF1 activator – increases HSF-1 driven luciferase reporter signal. 300,000 compounds, 1.7% hits. NIH3T3-HGL HSF-1 luciferase reporter, MG132, 8 h; 100% = twice DMSO control signal. AID 504408. activation, % at 9 µM;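 active = mean replicate activation of at least 50% with a set share of replicates each reaching 50%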;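 note: 0% = median of the neutral control wells and 100% = twice that signal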
HCV NS3 hel inh – blocks Hepatitis C virus NS3 helicase unwinding; inhibition, % at 10.9 µM; NS3 helicase DNA unwinding, Cy5 molecular beacon fluorescence; 290,000 compounds, 0.56% hits; AID 1800;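 active = inhibition above the mean of all tested compounds plus 3 SD, set per campaign, cut at about 35% in these data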;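 note: 0% = DMSO wells and 100% = thioflavine S control wells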
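Compound dosing – single dose, 10.9 µM nominal final, DMSO 0.8% final · System – NS3 helicase fragment of HCV · Buffer or medium – MOPS pH 6.5, MgCl2, DTT, Tween20, BSA · Signal – Cy5 beacon fluorescence read at start and 1 h · Also added – annealed dual-labelled DNA beacon duplex, ATP-started · Schedule – 1 h at 25 °C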
Starred values were filed as active, the others as inactive; . = no result shown. The list is not random: actives were taken first. Their share in the collection is about 3.8%.

SMILES	Lipid droplet	HSF1 inh	HSP90 inh	HSF1 activator	HCV NS3 hel inh
O=c1cc(-c2ccccc2)c2ccc(O)cc2o1	.	-51.4*	.	-58.2	.
CNC(=O)c1nnsc1S(=O)c1ccc(Cl)cc1 (stereo not drawn)	-14.7	63.0	1.5	73.0*	-2.4
CC(=O)n1cc(N(C(=O)CCl)c2ccc(Cl)cc2)c2ccccc21	4.1	-83.6*	2.8	-84.2	1.6
CCCCNC(=S)NC(C)(C)CO	3.0	-11.9	-0.1	-4.4	-4.6
CN(C)S(=O)(=O)n1cc(/C=C(\NC(=O)c2ccccc2)C(=O)N2CCCC2)c2ccccc21	-12.6	7.1	-0.2	28.4	-17.5
CC(=O)Nc1ccc(NC(=O)CCCCCn2nnc3ccccc3c2=O)cc1	5.9	-2.6	-0.7	22.3	0.1
COc1ccc(C=C(c2nc3ccccc3s2)c2nc3ccccc3s2)cc1O	-33.3	124.3	1.8	131.5*	-10.7
OC(CNCc1cccc(Cl)c1)c1ccccc1 (stereo not drawn)	5.4	24.9	-3.9	72.5*	2.1
Cc1ccc2c(ccc(=S)n2C)c1	-0.5	2.6	0.2	-3.4	-12.1
Cc1ccc(N(C(=O)c2csnn2)C(C(=O)NC2CCCCC2)c2cccnc2)cc1C (stereo not drawn)	-14.3	-3.4	0.1	-25.6	11.7
C=CCn1c(COc2ccc(CC)cc2)nnc1SC/C(O)=C(\C#N)c1nc2ccccc2[nH]1	-11.2	32.8	3.8	80.4*	0.6
Cc1cc(C(=O)NCC(=O)OCC(=O)NCCc2ccccc2)ccc1[N+](=O)[O-]	6.8	1.9	-2.1	-6.6	-4.7
COc1cccc(-c2csc(NC(=O)Nc3ccccc3)n2)c1	-8.7	-60.2*	4.5	-69.9	6.5
CCOC(=O)C1CC(c2ccccc2)=NNC1=O (stereo not drawn)	-18.1	1.7	-2.6	-3.4	3.5
N#Cc1ccsc1NC(=O)CSc1nnc(-c2ccccc2)o1	-2.3	52.4	-0.1	55.8*	8.2
CNc1ccc(Br)cc(C(=O)/C=C/c2ccc(OC)cc2OC)c1=O	-61.5	6.7	-2.6	20.0	33.5
CC(=O)c1cnn(-c2ccccc2)c1C	2.3	-0.2	-0.8	-3.6	-1.0
COc1ccc(N2CCN(CC(O)COCCOc3ccc(Br)cc3)CC2)cc1 (stereo not drawn)	-51.3	-65.7*	-0.8	-74.4	-29.1
COC(=O)c1c(NC(=O)CCC(=O)O)sc(Cc2ccccc2)c1C	-19.1	-0.1	-2.9	-2.0	-3.4
ClC(Cl)(Cl)c1nc2ccccc2n2nncc12	-19.8	161.8	5.5	208.2*	22.8
CCN(CC)c1ccc(NS(=O)(=O)c2ccc(OC)cc2)cc1	10.3	2.7	-2.0	14.5	10.2
CC1CCCN(C(=O)CCNC(=O)Cn2cnc3ccccc3c2=O)C1 (stereo not drawn)	10.8	3.4	0.4	-12.0	4.3
Cc1ccc2c(C)c(C(=O)N(C)C(C)c3ccon3)oc2c1C (stereo not drawn)	-19.4	24.9	0.9	20.1	-5.5
CCOC(=O)c1ccc(NC(=S)NC(=O)C2CCCC2)cc1	-12.0	-74.1*	1.6	-80.3	3.8
O=C(Nc1ncc([N+](=O)[O-])s1)c1cccs1	-20.1	13.5	8.0	17.2	12.2
SMILES	Lipid droplet	HSF1 inh	HSP90 inh	HSF1 activator	HCV NS3 hel inh
COc1ccc(C(=O)Nc2ccccc2C(=O)NCc2cccnc2)cc1OC	4.7	-5.5	-0.1	-8.5	5.3
CCOC(=O)/C=C(\C)N1N=C(c2ccccc2)CC1c1ccccc1 (stereo not drawn)	4.7	34.6	-1.4	64.6*	10.2
Cc1ccc(-c2nn(-c3ccccc3)cc2CN(C)C(=O)CCC(=O)O)cc1C	27.2	-55.3*	-1.9	-59.8	1.1
COc1ccc(NC(=O)c2cc(-c3cc(Cl)ccc3O)n[nH]2)c(OC)c1	6.8	-81.5*	7.8	-85.9	-3.8
O=c1c(-c2nc3ccccc3s2)cccn1Cc1ccccc1	.	49.7	-3.7	93.4*	1.6
O=C(N/N=C/c1sc(=O)n(-c2ccccc2)c1Cl)c1ccccc1	-1.7	34.9	2.3	66.1*	-4.0
COC(=O)c1cn(C(=O)/C=C/c2ccc(OC)c(OC)c2)c2ccccc12	8.2	41.9	0.2	60.5*	2.8
CC(C)c1ccc(COc2ccc(C(=O)N3CCOCC3)cc2)cc1	6.8	6.6	1.2	16.5	1.5
Cc1ccc(C(C)(O)CS(=O)(=O)Cc2ccccc2Cl)cc1 (stereo not drawn)	-5.5	50.7	0.7	111.9*	0.9
CC(OC(=O)CNC(=O)c1ccc(Cl)cc1)C(=O)NC1CCCCC1C (stereo not drawn)	.	-1.3	.	-0.1	.
Cc1nc(NC(C)c2ccccc2)sc1C(=O)Nc1ccccc1 (stereo not drawn)	1.8	-86.8*	2.5	-89.4	-10.1
COc1cccc(C(=O)Nc2ccc(N(C)C)cc2)c1OC	-11.1	35.2	1.2	70.8*	-0.5
Nc1nc(-c2cc3ccccc3o2)cs1	-12.8	47.6	14.7	62.4*	-6.4
CNc1ccccc1C(C)(C)c1cc(C)[nH]n1	-3.4	-0.1	-2.2	7.3	-0.3
C(=C(c1ccccc1)c1ccccc1)c1ccccn1	.	3.1	.	3.4	.
O=C(COc1ccc2c(c1)CCC2)NCc1cccc(Cl)c1	-4.2	5.2	3.3	-16.5	-2.4
CCCCn1c(N)nc2ccccc21	13.6	-71.2*	0.8	-76.6	-7.1
C=CCn1c(SCCN2CCCC2)nc2c([nH]c3ccccc32)c1=O	12.6	2.4	-1.7	5.2	3.8
CC1(C)Cc2c(sc3ncnc(NN)c23)CO1	-7.6	-8.9	-0.2	-7.9	-0.6
Cc1ccc(S(=O)(=O)NCc2cccnc2)cc1C(=O)N1CCCC1	12.4	-3.6	-0.8	4.4	-1.7
O=C(/C=C/c1ccc(F)cc1)NC(=S)N1CCN(c2ccccn2)CC1	1.6	50.8	-0.7	59.3*	-3.7
COc1ccccc1C(=O)NCC(=O)OCC(=O)c1cccc2ccccc12	.	19.0	.	60.3*	.
COc1ccccc1NC(=O)C/C(C)=N/NC(=O)COc1c(Br)cc(Br)cc1OC	-18.2	3.0	-1.4	-1.9	-8.4
Cc1ccc(C)c(S(=O)(=O)c2c(N)n(/N=C/c3ccco3)c3nc4ccccc4nc23)c1	.	25.2	0.8	52.0*	10.6
c1csc(-c2ccc3ccccc3n2)c1	.	22.4	-2.0	30.5	3.4
N#C/C(=C\c1sc(N2CCOCC2)nc1-c1ccccc1)C(=O)Nc1cccc2ccccc12	55.6*	.	1.7	.	1.7
COc1ccccc1N(C(=O)CCl)c1cn(C(C)=O)c2ccccc12	-1.3	-76.0*	5.9	-75.3	-1.8
C/C(=N/NC(=O)c1ccoc1C)c1ccc(NC(=O)C2CCCC2)cc1	-14.2	25.4	0.8	39.2	-9.7
Cc1cnc(NC(=O)c2cccs2)s1	-1.9	35.8	5.9	82.9*	-4.2
